Source: article PMC12144996 (Acta Pharmaceutica Sinica. B, 2025)
Read-outs that look alike come from different tables or passages of the source.

Columns and labels:
MHV-A59 [1] = assay type: in vivo, mouse hepatitis virus
MHV-A59 [2] = experiment: Therapeutic treatment from 12 hpi in MHV-A59-infected BALB/c mice; assay type: in vivo, mouse hepatitis virus; conditions: 5 dpi; for Serum ALT and AST (liver injury markers): 50 mg/kg intragastric twice daily from 12 hpi, vs vehicle; for MHV replication in the lung (qRT-PCR and plaque assay): 500 mg/kg intragastric twice daily from 12 hpi
Outline: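 BALB/c mice were infected intranasally with 4×10^5 PFU MHV-A59. At 5 dpi, lung and liver were assayed by qRT-PCR and L2-cell plaque assay. Orbital blood was clotted at room temperature and the serum run in ALT/AST kits.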

HCoV-OC43 = experiment: Anti-human coronavirus activity, viral RNA by qRT-PCR, HCoV-OC43 in HCT-8 cells; assay type: cell-based; conditions: Betacoronavirus 1, OC43, HCT-8, read-out: EC50 for HCoV-OC43
MHV = experiment: Anti-animal coronavirus activity, viral load by qRT-PCR, MHV in L2 cells; assay type: cell-based, mouse hepatitis virus; conditions: Murine coronavirus, 48 h, read-out: EC50 for MHV
Outline: (§1)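 Cells seeded in 48-well plates and grown 24 h to about 90% confluence, then washed three times with serum-free medium. Infected at MOI 0.01 for 1 h at 37 °C, then given medium with test compound dilutions or DMSO. After 48 h at 37 °C, cells and supernatants were harvested for viral load by qRT-PCR. EC50 taken from the dose–response curve; mean ± SEM.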

HCoV-229E = experiment: microbe, parasite or virus in culture; assay type: cell-based; conditions: Human coronavirus 229E, Huh-7, read-out: EC50 for HCoV-229E
MHV-A59 [3] = experiment: Delayed therapeutic treatment; assay type: in vivo, mouse hepatitis virus; conditions: 5 dpi; for Viral replication in the lung (qRT-PCR): start 24-96 hpi
Outline: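 BALB/c mice under light isoflurane anaesthesia were infected intranasally with 4×10^5 PFU MHV-A59 in 40 μL DMEM. Test compound was started at delayed times post-infection and given every 12 h. At 5 dpi, lung and liver virus was measured by qRT-PCR and by plaque assay on L2 cells, with methyl cellulose overlay and crystal violet staining. Lungs were scored 0–4 for edema, mononuclear and PMN infiltration and hemorrhage; livers were blindly Ishak-scored. Serum ALT/AST measured by kit.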

MHV-A59 [4] = experiment: Prophylactic ATV006 in MHV-A59-infected BALB/c mice, liver; assay type: in vivo, mouse hepatitis virus
[5] = rats; cited from earlier work
TGEV = experiment: Anti-animal coronavirus activity, viral load by qRT-PCR, TGEV in ST cells; assay type: cell-based, transmissible gastroenteritis virus; conditions: Alphacoronavirus 1, 48 h, read-out: EC50 for TGEV
Outline: as §1

PEDV = experiment: Anti-animal coronavirus activity, viral load by qRT-PCR, PEDV in Vero E6 cells; assay type: cell-based; conditions: Porcine epidemic diarrhea virus, Vero C1008, 48 h, read-out: EC50 for PEDV
Outline: as §1

[6] = cynomolgus monkeys; cited from earlier work
MHV-A59 [7] = experiment: Prophylactic ATV006 in intranasally MHV-A59-infected BALB/c mice, lung; assay type: in vivo, mouse hepatitis virus; conditions: 3 dpi
Outline: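 BALB/c mice were inoculated intranasally with 4×10^5 PFU MHV-A59 under mild isoflurane anaesthesia. They received vehicle (n = 6) or test compound at 500, 250, 100 or 50 mg/kg intragastric twice daily as prophylaxis (n = 5). Lungs were taken at 3 dpi for qRT-PCR and for plaque assay on L2 cells (methyl cellulose overlay, crystal violet). Lung sections were zinc formalin-fixed, 4 μm, H&E stained.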

MHV-A59 [8] = experiment: Time-of-addition of ATV006 in MHV-A59-infected cells, viral load; assay type: cell-based, mouse hepatitis virus; conditions: ATV006 administered 48 h after the viral infection; MOI = 0.0001
HCoV-NL63 = assay type: cell-based; conditions: Human coronavirus NL63, LLC-MK2, read-out: EC50 for HCoV-NL63
[9] = […], remdesivir 20 mg/kg intraperitoneal once daily
[10] = […], GS-441524 50 mg/kg oral once daily
[11] = ATV006 500 mg/kg administered at 24 hpi

In the case of CCC(CC)COC(=O)[C@H](C)N[P@](=O)(OC[C@H]1O[C@@](C#N)(c2ccc3c(N)ncnn23)[C@H](O)[C@@H]1O)Oc1ccccc1 [remdesivir, reference compound], the “Body weight compared with ATV006 (50 mg/kg)” value (MHV-A59 [1]; [9]) is reported as “lower than that of mice treated with ATV006” and the Survival (MHV-A59 [1]; [9]) is reported as “prevented MHV-infected mice from dying”.

In the case of N#C[C@@]1(c2ccc3c(N)ncnn23)O[C@H](CO)[C@@H](O)[C@H]1O [GS-441524, reference compound], the “Body weight compared with ATV006 (50 mg/kg)” value (MHV-A59 [1]; [10]) is reported as “lower than that of mice treated with ATV006”, the Survival (MHV-A59 [1]; [10]) is reported as “prevented MHV-infected mice from dying” and the “Serum ALT and AST (liver injury markers)” value (MHV-A59 [2]) is reported as “significantly reduced the liver injury markers ALT and AST”. The “MHV replication in the lung (qRT-PCR and plaque assay)” value (MHV-A59 [2]) was “only ATV006 significantly inhibited MHV replication in the lung” and the “Virus titers in the liver (plaque assay)” value (MHV-A59 [2]; GS-441524 at 25, 50 mg/kg twice daily from 12 hpi) was “below the detection limit of the plaque assay”.

Work on CC(C)C(=O)OC[C@H]1O[C@@](C#N)(c2ccc3c(N)ncnn23)[C@H](O)[C@@H]1O [ATV006] yielded an EC50 (HCoV-OC43) of 2900 nM, an EC50 (MHV) of 265 nM and an EC50 (HCoV-229E) of 1120 nM. The “MHV replication in the liver (qRT-PCR)” value (MHV-A59 [3]; ATV006 2 mg/kg, delayed treatment) was “ineffective”, the “Liver pathology (Ishak scoring)” value (MHV-A59 [3]; ATV006 10 mg/kg administered at 24, 48 and 72 hpi) was “significantly reduced liver piecemeal necrosis, bridging necrosis, circumscribed hepatic necrosis, and portal inflammation” and the “Serum ALT and AST levels” value (MHV-A59 [3]; ATV006 10 mg/kg, delayed treatment) was “alleviated liver injury”. For the same compound, the “Virus titers in the liver (plaque assay)” value (MHV-A59 [3]; ATV006 50 mg/kg administered as late as 96 hpi) was “reduced virus titers to levels undetectable by plaque assay”, the “Viral replication in the lung (qRT-PCR)” value (MHV-A59 [3]; ATV006 250 mg/kg every 12 h) was “significant inhibition of viral replication only when ATV006 treatment (250 mg/kg) began no later than 24 hpi” and the “Bleeding in the lungs (hemorrhage score)” value (MHV-A59 [3]; [11]) was “did not improve significantly”. The “Lung pathology: edema, monocyte and neutrophil infiltration” value (MHV-A59 [3]; [11]) was “reduced pulmonary edema and monocyte and neutrophil infiltration”, the “Viral replication in the lung (qRT-PCR)” value (MHV-A59 [3]; ATV006 500 mg/kg every 12 h) was “effective when started within 48 hpi” and the “Infectious viral particles in the lungs (plaque assay)” value (MHV-A59 [3]; ATV006 500 mg/kg initiated within 48 hpi) was “No infectious viral particles were detected”. The “MHV replication in the liver (qRT-PCR)” value (MHV-A59 [3]; ATV006 10, 25 and 50 mg/kg administered at 24 or 48 hpi) was “significantly inhibited MHV replication”, the Survival (MHV-A59 [1]; […], ATV006 2 mg/kg intragastric once daily) was “all died by 10 dpi” and the “Mortality and weight loss” value (MHV-A59 [1]; […], ATV006 5 to 50 mg/kg intragastric once daily) was “effectively prevented mortality and weight loss”. The “Reduction of viral titers in the liver” value (MHV-A59 [1]; mouse, in vivo, 2 mg/kg) was “approximately sixfold”, the “Live virus in the liver (plaque assay)” value (MHV-A59 [1]; mouse, in vivo, 50 mg/kg) was “no live virus was found in the liver” and the “Reduction of viral titers in the liver” value (MHV-A59 [1]; mouse, in vivo, 50 mg/kg) was 1,000,000 fold. For the same compound, the “Inflammatory cell infiltration in the liver (histopathology)” value (MHV-A59 [4]; ATV006 50 mg/kg intragastric twice daily) was “significant reduction in inflammatory cell infiltration”, the “Serum ALT and AST (liver injury markers)” value (MHV-A59 [4]; ATV006 50 mg/kg intragastric twice daily, 3 dpi, vs control) was “lower in the ATV006-treated group than in the control group” and the “Viral titers in the liver (plaque assay)” value (MHV-A59 [4]; ATV006-treated group, prophylactic, 3 dpi) was “below the detection limit”. For the same compound, the “Expression of inflammatory cytokines in the liver” value (MHV-A59 [4]; ATV006 prophylactic, 3 dpi) was “significant decrease in the expression of various inflammatory cytokines in the liver”, the Oral bioavailability [5] was “high oral bioavailability” and the EC50 (TGEV) was 3040 nM. For the same compound, the EC50 (PEDV) was 1050 nM, the Oral bioavailability [6] was “high oral bioavailability” and the “Serum ALT and AST (liver injury markers)” value (MHV-A59 [2]) was “significantly reduced the liver injury markers ALT and AST”. For the same compound, the “MHV replication in the lung (qRT-PCR and plaque assay)” value (MHV-A59 [2]) was “significantly inhibited MHV replication in the lung”, the “MHV replication in the liver (qRT-PCR)” value (MHV-A59 [2]; ATV006 2-50 mg/kg intragastric twice daily from 12 hpi) was “inhibited MHV replication in a dose-dependent manner” and the “Virus titers in the liver (plaque assay)” value (MHV-A59 [2]; ATV006 at 2, 10, 25, 50 mg/kg twice daily from 12 hpi) was “below the detection limit of the plaque assay”. The “Inflammatory cell infiltration in lung (histopathology)” value (MHV-A59 [7]; ATV006 500 mg/kg intragastric twice daily) was “vehicle-treated mice had more inflammatory cell infiltration compared to mice treated with ATV006”, the “MHV infectious particles in the lung (plaque assay)” value (MHV-A59 [7]; ATV006 50-500 mg/kg intragastric twice daily) was “dose-dependent decrease in the number of MHV infectious particles” and the “Inflammatory cytokines and chemokines in the lung (Ifnβ, Cxcl10, Il6, Il1β, Ifnγ)” value (MHV-A59 [7]; ATV006 prophylactic) was “significantly reduced the production of inflammatory cytokines and chemokines in the lung”. For the same compound, the “Inhibition of MHV-A59 viral load” value (MHV-A59 [8]) was “no inhibitory effect was observed” and the EC50 (HCoV-NL63) was 800 nM.
